Source: PubChem (Sanford-Burnham Center for Chemical Genomics)
SUMO1-SIM PPI = modulators of human SUMO1-mediated protein-protein interactions. SUMO1 binding to a labelled peptide, TR-FRET, 1 h. inhibition, % at 20 µM. hit rate 0.33% among 360,000; in the data active = inhibition above about 37%
LMPTP block = LMPTP (human) inhibition. recombinant LMPTP-A, OMFP fluorogenic substrate, fluorescence intensity. AID 651560. hit rate 0.22% among 360,000. P24666. inhibition, % at 20 µM;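 active = compounds that cut the enzyme signal by at least half of the control window in the single-dose screen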;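 also: plate controls were DMSO wells with enzyme plus substrate for no effect and substrate without enzyme for full effect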
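Test system – LMPTP-A enzyme · Amount – LMPTP-A at 0.625 nM final in the reaction · Buffer or medium – Bis-Tris pH 6.0, DTT, detergent · Reagent – OMFP 400 µM · Doses – single 20 µM dose · Schedule – reaction 50 min, room temperature, dark · Detection – fluorescence intensity of OMFP turnover product · Evaluation – percent inhibition versus substrate-only and uninhibited controls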
CSN deneddyl inh = inhibitors of human CSN-mediated cullin deneddylation | Q92905 | Purified CSN, SCF-Nedd8-OG deneddylation, fluorescence polarization | inhibition, % at 12.5 µM | hit rate 0.38% among 360,000;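 active = pattern-corrected inhibition above about 35%, with an unprinted fluorescence ratio check between 0.5 and 1.5, limit read from the data, passing the limit was not always enough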;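 also: 0% = enzyme with substrate and 100% = substrate without enzyme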
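assay system = purified human Csn5 enzyme expressed in HEK293T cells | amount = 0.24 nM enzyme | buffer or medium = Tris/NaCl/DTT buffer, pH 7.5 | reagent = 10 nM SCFSkp2-Nedd8OG | compound = one concentration, 12.5 µM, 0.25% DMSO | times = 90 min reaction at room temperature | signal = FP | read-out basis = % inhibition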
STEP inh = blocks human striatal-enriched tyrosine phosphatase. recombinant STEP, OMFP fluorogenic substrate, fluorescence. inhibition, % at 20 µM. hit rate 0.25% among 360,000. AID 588621;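 active = inhibition at 20 µM, scaled per plate between control wells, above about 37%, limit read from the data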;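 also: 0% = DMSO with enzyme and substrate and 100% = substrate only without enzyme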
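Test system: STEP tyrosine phosphatase / Reagent: OMFP at 25 µM / Doses: 20 µM, 1% DMSO / Read-out: percent inhibition scaled to no-enzyme and uninhibited-enzyme controls, plate-pattern corrected / Detection: FITC-channel fluorescence of OMFP product / Medium: Bis-Tris buffer pH 6.0, 2.5 mM DTT, 0.005% Tween 20 / Schedule: 20 min at room temperature, dark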
Scp1 inh = Scp-1 (human) phosphatase inhibition | Recombinant Scp1, phosphopeptide, malachite green phosphate absorbance | hit rate 0.88% among 340,000 | Q9GZU7 | inhibition, % at 20 µM | AID 493091;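 active = inhibition above about 50% at 20 µM, limit read from the data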;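 also: plate controls were DMSO wells with enzyme for no effect and wells lacking enzyme for full effect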
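Material – SCP-1 phosphatase catalytic domain, residues 76-261 · Buffer or medium – Acidic Tris acetate buffer with magnesium and detergent · Also added – Phospho 17-mer peptide substrate · Compound – single 20 µM dose, 1% DMSO · Times – 45 min room-temperature reaction, 5 min colour, 30 min stabiliser · Technique – Phosphate-binding colour reagent, absorbance read at 630 nm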
DNMT1 inh = blocks human DNA methyltransferase DNMT1 | P26358 | DNMT1 molecular beacon, Hinp1I cleavage, fluorescence | inhibition (reported as % activation of signal), % at 10 µM | hit rate 0.83% among 360,000 | AID 588458; in the data active = inhibition above about 50%
Target sequence (P26358 504-1616 limits assumed): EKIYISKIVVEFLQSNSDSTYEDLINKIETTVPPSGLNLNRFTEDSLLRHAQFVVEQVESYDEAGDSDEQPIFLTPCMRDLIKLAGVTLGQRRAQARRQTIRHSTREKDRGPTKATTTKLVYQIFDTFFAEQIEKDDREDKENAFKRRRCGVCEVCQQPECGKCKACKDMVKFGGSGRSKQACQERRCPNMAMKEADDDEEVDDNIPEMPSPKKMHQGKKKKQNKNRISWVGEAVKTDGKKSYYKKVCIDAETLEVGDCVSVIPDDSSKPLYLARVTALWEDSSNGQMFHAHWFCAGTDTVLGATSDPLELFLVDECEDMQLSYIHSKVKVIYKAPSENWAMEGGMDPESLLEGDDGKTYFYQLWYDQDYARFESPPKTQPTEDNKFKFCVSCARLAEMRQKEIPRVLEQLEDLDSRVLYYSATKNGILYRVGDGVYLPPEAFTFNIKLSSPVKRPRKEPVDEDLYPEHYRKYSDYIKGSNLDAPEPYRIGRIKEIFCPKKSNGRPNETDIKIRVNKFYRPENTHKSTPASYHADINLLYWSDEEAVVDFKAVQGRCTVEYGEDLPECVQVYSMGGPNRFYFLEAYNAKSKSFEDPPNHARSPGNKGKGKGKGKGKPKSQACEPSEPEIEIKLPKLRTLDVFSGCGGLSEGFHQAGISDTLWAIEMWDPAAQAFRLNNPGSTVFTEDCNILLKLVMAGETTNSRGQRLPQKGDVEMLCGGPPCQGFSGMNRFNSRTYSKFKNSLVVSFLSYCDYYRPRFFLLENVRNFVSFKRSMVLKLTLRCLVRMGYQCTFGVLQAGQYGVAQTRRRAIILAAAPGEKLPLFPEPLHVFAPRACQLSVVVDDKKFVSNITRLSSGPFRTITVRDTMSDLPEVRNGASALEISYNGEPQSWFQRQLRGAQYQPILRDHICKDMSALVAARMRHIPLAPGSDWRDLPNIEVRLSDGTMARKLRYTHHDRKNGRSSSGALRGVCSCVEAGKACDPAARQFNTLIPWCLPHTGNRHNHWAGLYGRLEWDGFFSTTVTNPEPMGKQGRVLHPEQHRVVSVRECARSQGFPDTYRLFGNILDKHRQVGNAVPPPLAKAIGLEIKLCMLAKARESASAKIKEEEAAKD
Scp1 confirm = confirmation of human Scp-1 phosphatase inhibitors. shares compounds with Scp1 inh. recombinant SCP-1 catalytic domain, phosphate release, malachite green absorbance. inhibition, % at 20 µM. hit rate 61% among 2,500;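 also: plate controls were DMSO with enzyme for no effect and buffer wells lacking enzyme for full effect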
Scp-1 MG ctr = counter-screen for Scp-1 inhibitors: colorimetric interference; shares compounds with Scp1 inh; Colorimetric interference counterscreen, malachite green absorbance 630 nm; apparent inhibition (interference), % at 20 µM; 2,500 tested, under 10 active;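 also: compounds added after enzyme reaction finished so only phosphate colour detection is probed; plate controls were DMSO wells with completed Scp-1 reaction for no effect and substrate wells lacking enzyme for full effect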
Scp1 DSF = binds human Scp-1, shifting its melting temperature; shares compounds with Scp1 inh; Recombinant SCP1, Sypro Orange thermal shift Tm; thermal shift relative to vanadate control, % at 40 µM; hit rate 25% among 1,500;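 active = substances whose mean melting-temperature shift, as a percentage of the reference inhibitor's shift, reaches about 5.3%, limit read from the data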;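 also: 0% = Tm of DMSO wells and 100% = Tm with sodium orthovanadate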
DNMT1 inh conf = DNMT1 inhibition confirmation, single concentration | shares compounds with DNMT1 inh | DNMT1 molecular beacon HinP1I cleavage, fluorescence | inhibition, % at 10 µM | hit rate 8% among 2,300 | AID 602385;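 active = average inhibition of at least 30% in the single-concentration confirmation test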
DNMT1 interf = beacon fluorescence artifact counter-screen | hit rate 1% among 2,300 | DNMT1 molecular beacon spectral interference counterscreen, fluorescence 485/520 | shares compounds with DNMT1 inh | AID 602387 | activation (fluorescence interference), % at 10 µM;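 active = activation of at least 30% at 10 µM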;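 also: DNMT1 catalytic domain with a HinP1I cleavage step and a FAM/dabcyl DNA beacon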
The depositor's hits bear a star; . = no result shown. Compounds with a hit are over-represented: about 2% of the library has one in this group of screens.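 The calls were made as follows, unless noted: active = inhibition of at least 30% at 20 µM; inactive = the rest.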

SMILES	SUMO1-SIM PPI	LMPTP block	CSN deneddyl inh	STEP inh	Scp1 inh	DNMT1 inh	Scp1 confirm	Scp-1 MG ctr	Scp1 DSF	DNMT1 inh conf	DNMT1 interf
COc1ccccc1NC(=O)COC(=O)c1cc2c(s1)CCC2	11	27	9	40	66*	94*	73*	-4	0	2	14
COc1ccc(-c2nnc(NC(=O)c3cccs3)s2)c(OC)c1	13	45	5	14	96*	80*	67*	-16	-18	2	-4
NC(=O)CN1CCN(S(=O)(=O)c2ccc(Cl)cc2)CC1	-2	0	0	6	-7	-1	.	.	.	.	.
CC(C#N)(NC(=O)CN1CCN(S(=O)(=O)c2ccc(Br)cc2Cl)CC1)C1CC1 (stereo not drawn)	8	-2	-1	0	4	2	.	.	.	.	.
COc1cc(S(=O)(=O)n2ccc(C)n2)c(C)cc1C	-7	-2	0	1	.	-1	.	.	.	.	.
Cc1cccc(N2NC(=O)/C(=C/c3ccc(-c4ccc(Cl)c(C(=O)O)c4)o3)C2=O)c1	30	26	24	21	71*	84*	56*	-23	12*	12	0
O=C(NCc1ccc(F)c(F)c1)C1Cc2c(-c3ccc4c(c3)OCO4)ccnc2O1 (stereo not drawn)	6	1	-1	1	.	-7	.	.	.	.	.
C=CCn1c(SCc2nc3ccccc3c(=O)[nH]2)nc2sc3c(c2c1=O)CCCC3	.	.	.	.	-11	.	.	.	.	.	.
Cc1cc(Br)cn2c(Cc3ccccc3)c(-c3ccco3)nc12	-5	3	9	7	.	5	.	.	.	.	.
O=C(Nc1ccc2oc(-c3cccnc3)nc2c1)c1ccco1	13	11	2	-3	16	-2	.	.	.	.	.
Cn1c(SCC(=O)NC(=O)NCc2ccco2)nnc1-c1ccccc1	9	46	14	7	92*	86*	62*	-17	-13	1	2
COc1ccc(OC)c(NC(=O)COC(=O)CCC2CCCC2)c1	-2	2	0	4	-8	-1	.	.	.	.	.
O=C(NCc1ccco1)C1Cc2ccccc2CN1S(=O)(=O)c1ccccc1F (stereo not drawn)	13	2	13	0	70*	71*	77*	-5	7.5*	6	4
CN(CC(=O)Nc1ccc(F)cc1)C(=O)c1cc(-c2ccco2)nc2ccccc12	3	28	53*	3	70*	84*	62*	-13	8.9*	9	4
C=CCn1c(SCC(=O)NCCCC)nc2scc(-c3ccco3)c2c1=O	10	16	10	3	73*	100*	69*	-16	-3	2	1
COCCn1c(-c2cccc([N+](=O)[O-])c2)nc2c1c(=O)[nH]c(=O)n2Cc1ccccc1	-12	0	-2	3	1	1	.	.	.	.	.
CCCn1c(=O)c2sccc2n2c(CCCC(=O)NCc3ccco3)nnc12	8	2	12	17	69*	77*	54*	-9	-5	1	2
COc1ccc(OC)c(NC(=O)COC(=O)c2cc3c(s2)CCC3)c1	7	32	32	16	79*	89*	53*	-27	4	19	2
